Source: ChEMBL document CHEMBL1135865, “Novel guanidine-based inhibitors of inosine monophosphate dehydrogenase” (Bioorg Med Chem Lett, 2002)

Molecular target: T1, Inosine-5'-monophosphate dehydrogenase 2 (Homo sapiens, UniProt P12268)
Assay: The compound was tested for it's in vitro inhibitor potency against inosine monophosphate dehydrogenase II (IMPDH II)
Procedure, shortened: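 Human type II IMPDH purified from E. coli expressing the gene; 40 nM enzyme, 400 µM IMP, 2 mM DTT in 0.1 M Tris, 0.1 M KCl, 3 mM EDTA pH 8.0; final DMSO 2.5%. Started with NAD (final 400 µM); after 2 h at 25 °C, NADH read at 340 nm. IC50 for 50% inhibition of NADH accumulation from 4-parameter logistic fit.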

| IC50 | Structure (SMILES) |
| --- | --- |
| 110 nM | COc1cc(N/C(=N/C#N)Nc2cccc(CNC(=O)OCC3CCOC3)c2)ccc1-c1cnco1 (stereo not drawn) |
| > 3000 nM | COc1cc(N=C(N)Nc2cccc(C)c2)ccc1-c1cnco1 |

Tested on: CCRF-CEM
Assay: Inhibitory concentration against human T-lymphoblast CEM cell line (ATCC) by CEM proliferation assay.
Assay type: functional, cell-based
Procedure, shortened: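 CEM human T-lymphoblasts in RPMI 1640 with 10% heat-inactivated FBS plus penicillin/streptomycin, seeded 3000 cells/well with 0.5% DMSO. Compounds tested in triplicate from 10 uM top final concentration, 3-fold serial dilutions. Cells held 72 h in 5% CO2 humidified atmosphere. Viability measured by Alamar Blue (10% v/v, final 5 h), fluorescence at 530/590 nm.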

| IC50 | Structure (SMILES) |
| --- | --- |
| 410 nM | COc1cc(N/C(=N/c2cccc(C/N=C(\NC#N)Oc3ccccc3)c2)NC#N)ccc1-c1cnco1 |

Molecular target: T1, Inosine-5'-monophosphate dehydrogenase 2
Assay: In vitro inhibition of Inosine-5'-monophosphate dehydrogenase 2.
Procedure, shortened: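 Human type II IMPDH purified from E. coli expressing the gene; 40 nM enzyme, 400 µM IMP, 2 mM DTT in 0.1 M Tris, 0.1 M KCl, 3 mM EDTA pH 8.0; final DMSO 2.5%. Started with NAD (final 400 µM); after 2 h at 25 °C, NADH read at 340 nm.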

| Structure (SMILES) | IC50 |
| --- | --- |
| COc1cc(N/C(=N/c2cccc(C/N=C(\NC#N)Oc3ccccc3)c2)NC#N)ccc1-c1cnco1 | 16 nM |
| COc1cc(NC(=NC#N)Nc2cccc(OCCOc3ccccc3)c2)ccc1-c1cnco1 | 380 nM |
| COc1cc(N=C(N)NC(=O)c2ccccc2)ccc1-c1cnco1 | 800 nM |
| COc1cc(N/C(=N/c2cccnc2)NC#N)ccc1-c1cnco1 | 320 nM |
| COc1cc(NC(=NC#N)Nc2ccccn2)ccc1-c1cnco1 | 340 nM |
| COc1cc(NC(=NC#N)Nc2ccccc2C)ccc1-c1cnco1 | 2200 nM |
| COc1cc(NC(=N)NC#N)ccc1-c1cnco1 | 330 nM |
| COc1cc(NC(=NC#N)Nc2cccc(CNC(=O)O[C@H]3CCOC3)c2)ccc1-c1cnco1 | 340 nM |
| CCCCNC(=O)c1cccc(NC(=NC#N)Nc2ccc(-c3cnco3)c(OC)c2)c1 | 130 nM |
| COc1cc(NC(=NC#N)Nc2ccccc2)ccc1-c1cnco1 | 250 nM |
| COc1cc(NC(=O)Nc2cccc(C)c2)ccc1-c1cnco1 | 19 nM |
| COc1cc(NC(=NC#N)Nc2cccc(CNC(=O)NCC3CCCO3)c2)ccc1-c1cnco1 (stereo not drawn) | 180 nM |
| COc1cc(N/C(=N/C#N)Nc2ccc(C)cc2)ccc1-c1cnco1 | 1500 nM |

More lines, now with the values ahead:

| IC50 | Structure (SMILES) |
| --- | --- |
| > 1000 nM | COc1cc(N=C(NC(C)=O)Nc2cccc(C)c2)ccc1-c1cnco1 |
| 660 nM | CON/C(=N\c1ccc(-c2cnco2)c(OC)c1)Nc1cccc(C)c1 |
| 240 nM | COc1cc(NC(=NC#N)Nc2cccc(C)c2)ccc1-c1cnco1 |
| 1100 nM | COc1cc(NC(=NC#N)NCc2cccc(C)c2)ccc1-c1cnco1 |
| 740 nM | CCOC(=O)N=C(Nc1cccc(C)c1)Nc1ccc(-c2cnco2)c(OC)c1 |
| > 3000 nM | CN/C(=N\c1ccc(-c2cnco2)c(OC)c1)Nc1cccc(C)c1 |
| 280 nM | COc1cc(N/C(=N/c2cccc(CO)c2)NC#N)ccc1-c1cnco1 |
